Laboratory results taken from ChEMBL document CHEMBL2157903, “2-Arylbenzofuran-based molecules as multipotent Alzheimer's disease modifying agents” (Eur J Med Chem, 2012).
Active and inactive are the calls of the source. No cut-off for these calls is given here.

Legend:
Cholinesterase = Cholinesterase (Homo sapiens, UniProt P06276); test: Inhibition of human serum BuChE using butyrylthiocholine iodide as substrate preincubated for 20 mins prior to substrate addition by Ellman's method
How it was run: (§1)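 Ellman method with acetylthiocholine iodide (AChE) or butyrylthiocholine iodide (BuChE) as substrate. Enzyme and inhibitor preincubated 20 min at 37 °C before substrate addition. Blanks without enzyme corrected for non-enzymatic hydrolysis. Five inhibitor concentrations giving 20-80% inhibition. IC50 from linear regression of % inhibition vs log final concentration. Mean of two or three independent measurements, each in triplicate.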

Acetylcholinesterase [1] = target: T1, Acetylcholinesterase (Homo sapiens, UniProt P22303); test: Inhibition of human recombinant AChE using acetylthiocholine iodide as substrate preincubated for 20 mins prior to substrate addition by Ellman's method; how it was run: as §1
[2] = Inhibition of amyloid beta (25 to 35) fibril formation at 10 uM incubated up to 6 hrs by UV-Vis spectrophotometric analysis
How it was run: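 Aβ25-35 at 100 μM final, in 10 mM phosphate buffer pH 7.2, sonicated 1 min on addition. Compound added in MeOH at 10 μM final, with curcumin reference alongside. Polymerization followed by UV-vis at 190-380 nm over 0-6 h. Spectra of compound alone were subtracted. At least three independent runs.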

Cannabinoid receptor 2 [3] = target: T2, Cannabinoid receptor 2 (Homo sapiens, UniProt P34972); test: Displacement of [3H]CP-55940 from human recombinant CB2 receptor expressed in HEK293 cells after 90 mins; assay type: cell-based
How it was run: (§2)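 Membranes from HEK-293 cells stably expressing human recombinant CB1 (Bmax 2.5 pmol/mg) or CB2 (Bmax 4.7 pmol/mg). Incubated with [3H]-CP-55,940 (CB1 0.14 nM, Kd 0.18 nM; CB2 0.084 nM, Kd 0.31 nM) and increasing compound concentrations for 90 min at 30 °C. Non-specific binding defined with 10 […] 55212-2. IC50 by non-linear regression, converted to Ki by Cheng-Prusoff. Means of at least n = 3.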

SH-SY5Y [4] = test: Neuroprotective activity in human SH-SY5Y cells assessed as inhibition of amyloid beta (25 to 35)-induced cytotoxicity at 30 uM after 3 hrs by MTT assay; assay type: functional
How it was run: (§3)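 SH-SY5Y cells in DMEM with 10% FBS were seeded at 3 × 10⁴/well for 24 h. They were exposed for 3 h at 37 °C to HFIP-pretreated unaggregated Aβ25-35 with or without compound (1–30 range). Viability was read by MTT (5 mg/mL, 2 h; isopropanol; 570/690 nm) as % of untreated control. Percentage protection is given at the highest concentration. Mean ± SD of at least two experiments.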

[5] = Inhibition of amyloid beta (25 to 35) fibril formation incubated up to 6 hrs by UV-Vis spectrophotometric analysis
How it was run: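 Aβ25-35, sonicated 1 min, was mixed in 10 mM phosphate buffer (pH 7.2) with compound added in MeOH, on ice. Polymerization was followed by UV-visible spectroscopy at 190–380 nm over 0–6 h. Compound-alone spectra were subtracted, and peptide-alone and curcumin controls were run in parallel. IC50 (0.1–50 range) came from a sigmoidal least-squares fit. At least three independent runs.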

Cannabinoid receptor 2 [6] = target: T2, Cannabinoid receptor 2; test: Displacement of [3H]CP-55940 from human recombinant CB2 receptor expressed in HEK293 cells at 10 uM after 90 mins; assay type: cell-based
Cannabinoid receptor 1 [7] = target: T3, Cannabinoid receptor 1 (Homo sapiens, UniProt P21554); test: Displacement of [3H]CP-55940 from human recombinant CB1 receptor expressed in HEK293 cells after 90 mins; assay type: cell-based; how it was run: as §2
[8] = target: Amyloid-beta precursor protein (Homo sapiens) (UniProt P05067); test: Inhibition of amyloid beta (25 to 35) binding to plasma membrane surface of human Sh-SY5Y cells at 30 uM after 30 mins by congo red-based spectrophotometry; assay type: cell-based
How it was run: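 SH-SY5Y cells were seeded at 5 × 10³/well for 24 h, then given fresh medium with Aβ25-35 and compound for 10, 20 and 30 min. After two PBS washes, bound peptide was stained with Congo red in PBS for 20 min. Absorbance was read at 540 nm and expressed as % of untreated cells.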

Cannabinoid receptor 1 [9] = target: T3, Cannabinoid receptor 1; test: Displacement of [3H]CP-55940 from human recombinant CB1 receptor expressed in HEK293 cells at 10 uM after 90 mins; assay type: cell-based
How it was run: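 Membranes from HEK-293 cells stably expressing human recombinant CB1 or CB2 were incubated with [³H]-CP-55,940 (0.14 nM for CB1; 0.084 nM for CB2) plus test compound for 90 min at 30 °C. Non-specific binding was defined with WIN 55212-2. Percent displacement of bound radioligand at the maximum tested concentration is reported. At least n = 3 experiments.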

SH-SY5Y [10] = test: Neuroprotective effect in human SH-SY5Y cells assessed as inhibition of amyloid beta (25 to 35)-induced ROS production at 30 uM after 3 hrs by DHE-based fluorimetric analysis; assay type: functional, cell-based
How it was run: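 SH-SY5Y cells were seeded at 1 × 10⁴/well on culture slides for 24 h and treated with Aβ25-35 with or without compound for 3 h. ROS was measured with DHE loaded for 15 min in the dark, then 1 h in serum-free DMEM at 37 °C. Fluorescence microscopy covered four random fields of 50–100 cells each, scored as densitometry per cell versus untreated cells. Mean ± SD of three experiments.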

SH-SY5Y [11] = test: Neuroprotective activity in human SH-SY5Y cells assessed as inhibition of amyloid beta (25 to 35)-induced cytotoxicity after 3 hrs by MTT assay; assay type: functional, cell-based; how it was run: as §3
Acetylcholinesterase [12] = target: T1, Acetylcholinesterase; test: Ratio of rivastigmine IC50 to compound IC50 for human recombinant AChE
Acetylcholinesterase [13] = target: T1, Acetylcholinesterase; test: Pseudo-irreversible inhibition of human recombinant AChE using acetylthiocholine iodide as substrate preincubated for 20 mins prior to substrate addition by Ellman's method

T1 sequence (P22303 whole entry): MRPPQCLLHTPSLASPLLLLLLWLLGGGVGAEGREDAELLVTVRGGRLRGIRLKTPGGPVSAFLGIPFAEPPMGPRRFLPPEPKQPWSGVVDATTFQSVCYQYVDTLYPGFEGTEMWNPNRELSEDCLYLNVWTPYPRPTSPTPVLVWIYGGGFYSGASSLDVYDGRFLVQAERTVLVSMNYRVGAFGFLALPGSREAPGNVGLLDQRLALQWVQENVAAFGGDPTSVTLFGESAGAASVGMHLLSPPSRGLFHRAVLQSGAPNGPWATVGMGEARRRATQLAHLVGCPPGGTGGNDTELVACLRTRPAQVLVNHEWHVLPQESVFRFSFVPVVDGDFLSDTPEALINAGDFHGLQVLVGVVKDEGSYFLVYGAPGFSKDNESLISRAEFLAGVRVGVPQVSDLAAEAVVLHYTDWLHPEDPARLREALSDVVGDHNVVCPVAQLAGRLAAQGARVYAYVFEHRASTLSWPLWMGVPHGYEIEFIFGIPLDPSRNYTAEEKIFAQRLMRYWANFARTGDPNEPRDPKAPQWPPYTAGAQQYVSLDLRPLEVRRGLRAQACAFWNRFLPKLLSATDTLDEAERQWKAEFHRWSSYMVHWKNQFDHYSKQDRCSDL
Sequence of Cholinesterase (P06276 whole entry): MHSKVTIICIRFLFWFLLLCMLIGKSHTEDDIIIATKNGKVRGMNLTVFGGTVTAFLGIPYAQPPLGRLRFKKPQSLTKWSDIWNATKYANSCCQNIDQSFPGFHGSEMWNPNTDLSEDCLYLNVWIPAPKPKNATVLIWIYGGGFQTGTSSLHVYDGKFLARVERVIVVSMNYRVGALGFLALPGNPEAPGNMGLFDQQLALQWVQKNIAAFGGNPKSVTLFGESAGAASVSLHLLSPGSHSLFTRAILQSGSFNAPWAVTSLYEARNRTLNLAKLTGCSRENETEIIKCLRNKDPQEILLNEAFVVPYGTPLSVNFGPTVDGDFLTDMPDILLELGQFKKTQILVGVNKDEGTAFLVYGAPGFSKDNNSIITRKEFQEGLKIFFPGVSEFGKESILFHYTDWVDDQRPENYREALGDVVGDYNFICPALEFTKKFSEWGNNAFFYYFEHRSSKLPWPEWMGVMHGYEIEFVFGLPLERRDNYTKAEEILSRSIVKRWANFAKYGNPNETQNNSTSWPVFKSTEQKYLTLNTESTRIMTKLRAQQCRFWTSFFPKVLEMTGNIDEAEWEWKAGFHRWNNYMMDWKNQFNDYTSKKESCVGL
T3 sequence (P21554 whole entry): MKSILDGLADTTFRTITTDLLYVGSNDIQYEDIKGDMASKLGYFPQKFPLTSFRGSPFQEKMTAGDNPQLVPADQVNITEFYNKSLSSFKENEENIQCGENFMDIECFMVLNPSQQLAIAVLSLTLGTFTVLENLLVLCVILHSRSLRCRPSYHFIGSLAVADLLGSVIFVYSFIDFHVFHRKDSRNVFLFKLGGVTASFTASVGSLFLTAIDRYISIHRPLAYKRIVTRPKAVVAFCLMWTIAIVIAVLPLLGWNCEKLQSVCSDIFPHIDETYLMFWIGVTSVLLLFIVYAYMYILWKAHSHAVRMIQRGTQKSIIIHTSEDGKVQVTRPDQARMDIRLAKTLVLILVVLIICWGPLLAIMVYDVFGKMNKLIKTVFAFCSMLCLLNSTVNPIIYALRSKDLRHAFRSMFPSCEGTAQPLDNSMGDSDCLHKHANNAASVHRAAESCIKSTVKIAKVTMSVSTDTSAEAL
T2 sequence (P34972 whole entry): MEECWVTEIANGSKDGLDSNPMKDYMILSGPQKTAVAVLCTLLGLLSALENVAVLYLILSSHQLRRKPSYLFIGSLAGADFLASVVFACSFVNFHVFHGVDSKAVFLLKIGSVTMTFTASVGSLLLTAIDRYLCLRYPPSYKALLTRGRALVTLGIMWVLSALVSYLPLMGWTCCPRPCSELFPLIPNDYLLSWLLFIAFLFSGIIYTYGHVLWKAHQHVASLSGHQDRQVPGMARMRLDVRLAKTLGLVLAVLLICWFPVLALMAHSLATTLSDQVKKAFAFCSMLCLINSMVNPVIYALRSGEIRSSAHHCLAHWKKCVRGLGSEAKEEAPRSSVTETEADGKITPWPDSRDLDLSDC
Sequence of Amyloid-beta precursor protein (Homo sapiens) (P05067 whole entry): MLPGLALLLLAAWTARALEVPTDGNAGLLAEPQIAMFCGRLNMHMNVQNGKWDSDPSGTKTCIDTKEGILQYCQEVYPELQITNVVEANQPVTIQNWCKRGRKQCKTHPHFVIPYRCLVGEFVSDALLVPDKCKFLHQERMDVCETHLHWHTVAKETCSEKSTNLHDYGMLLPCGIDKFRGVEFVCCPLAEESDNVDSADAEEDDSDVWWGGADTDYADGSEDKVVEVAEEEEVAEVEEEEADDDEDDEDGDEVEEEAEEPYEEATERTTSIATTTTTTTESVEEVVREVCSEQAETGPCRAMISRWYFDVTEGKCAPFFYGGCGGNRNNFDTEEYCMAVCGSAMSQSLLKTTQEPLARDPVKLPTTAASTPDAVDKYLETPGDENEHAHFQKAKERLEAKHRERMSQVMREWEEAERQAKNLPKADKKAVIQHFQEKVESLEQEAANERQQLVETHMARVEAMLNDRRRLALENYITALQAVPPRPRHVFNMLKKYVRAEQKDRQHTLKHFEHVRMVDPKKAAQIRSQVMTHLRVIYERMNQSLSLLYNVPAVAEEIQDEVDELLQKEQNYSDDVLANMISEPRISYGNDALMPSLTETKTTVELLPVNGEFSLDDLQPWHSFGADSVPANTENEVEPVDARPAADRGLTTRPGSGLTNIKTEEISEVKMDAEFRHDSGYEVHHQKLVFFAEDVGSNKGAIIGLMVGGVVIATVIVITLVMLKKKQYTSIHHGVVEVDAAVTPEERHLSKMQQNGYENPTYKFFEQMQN

Compound	IC50 (Cholinesterase) [µM]	IC50 (Acetylcholinesterase [1])	inhibition [2]	EC50 (Cannabinoid receptor 2 [3]) [µM]	Ki (Cannabinoid receptor 2 [3]) [µM]	Activity (Cannabinoid receptor 2 [6]) [%]	EC50 (Cannabinoid receptor 1 [7]) [µM]	Ki (Cannabinoid receptor 1 [7]) [µM]	Activity (Cannabinoid receptor 1 [9]) [%]	Activity (Cannabinoid receptor 2 [3])	Activity (Cannabinoid receptor 1 [7])	IC50 (Acetylcholinesterase [1]; read-out: IC50) [µM]	other results
CN(CCCOc1ccc(-c2cc3ccccc3o2)cc1)Cc1ccccc1	136	Not Active	Active	–	–	–	–	–	–	–	–	–	–
CN(CCCCCCCOc1ccc(-c2oc3ccccc3c2C(=O)c2ccccc2)cc1)Cc1ccccc1	–	–	47%	> 10	> 10	47.3	0.79	0.32	8.72	–	–	–	inhibition at 30 µM (SH-SY5Y [4]): 58.2%; IC50 [5]: 12.5 µM; inhibition [8]: Active; inhibition (SH-SY5Y [10]): Active
CN(CCCCCCCOc1cccc(-c2oc3ccccc3c2C(=O)c2ccccc2)c1)Cc1ccccc1	2.88	–	35%	–	–	–	–	–	–	inactive	inactive	0.24	inhibition at 30 µM (SH-SY5Y [4]): 48.4%; inhibition [8]: Active; inhibition (SH-SY5Y [10]): Active; inhibition (SH-SY5Y [11]): Dose-dependent effect
CNC(=O)Oc1cccc(CN(C)CCCCCCCOc2ccc(-c3oc4ccccc4c3C(=O)c3ccc(C)cc3)cc2)c1	0.88	–	–	–	–	–	–	–	–	–	–	0.34	Ratio IC50 (Acetylcholinesterase [12]): 1; inhibition (Acetylcholinesterase [13]): Active
CN(CCCCCOc1ccc(-c2cc3ccccc3o2)cc1)Cc1ccccc1	6.6	–	Active	–	–	–	–	–	–	–	–	215	–
COc1ccc(C(=O)c2c(-c3cccc(OCCCCCCCN(C)Cc4ccccc4)c3)oc3ccccc23)cc1OC	2.51	Not Active	–	–	–	–	–	–	–	inactive	inactive	–	–
CCN(CC)Cc1cccc(C(=O)c2c(-c3ccc(OCCCCCCCN(C)Cc4ccccc4)cc3)oc3ccccc23)c1	3.18	–	Active	> 10	> 10	47.3	> 10	> 10	29.8	–	–	53	–
Cc1ccc(C(=O)c2c(-c3cccc(OCCCCCCCN(C)Cc4ccccc4)c3)oc3ccccc23)cc1	43.9	Not Active	–	–	–	–	–	–	–	inactive	inactive	–	–
CCN(CC)Cc1ccc(C(=O)c2c(-c3ccc(OCCCCCCCN(C)Cc4ccccc4)cc3)oc3ccccc23)cc1	9.42	–	Active	4.4	1.12	65.2	> 10	> 10	47.7	–	–	100	–
COc1cccc(C(=O)c2c(-c3cccc(OCCCCCCCN(C)Cc4ccccc4)c3)oc3ccccc23)c1	1.37	Not Active	–	–	–	–	–	–	–	inactive	inactive	–	–
CCN(CC)CCOc1ccc(C(=O)c2c(-c3ccc(OCCCCCCCN(C)Cc4ccccc4)cc3)oc3ccccc23)cc1	23	–	Active	4.65	1.18	92	> 10	> 10	35.2	–	–	78	–
COc1ccccc1C(=O)c1c(-c2cccc(OCCCCCCCN(C)Cc3ccccc3)c2)oc2ccccc12	1.97	Not Active	–	–	–	–	–	–	–	inactive	inactive	–	–
